# Experimental data as given in BindingDB's records for doi:10.1021/jm00012a002 (Tosoh, 1995).
# Legend:
# [1] = target: HIV-1 RT (reverse transcriptase); assay: Inhibitory effect on HIV-1 RT activity using template primer,poly (rA)-oligo (dT)
# Outline: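 Recombinant HIV-1 reverse transcriptase with poly(rA)-oligo(dT) as template-primer; IC50 is the 50% inhibition concentration, given as the mean of at least two separate experiments.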
# [2] = Inhibitory effect on HIV-1 RT activity using template primer,poly (rC)-oligo (dG)
Structure (SMILES),IC50 [1],IC50 [2]
"CCCN(C)C(=O)Oc1nsnc1-c1c(Cl)cccc1Cl [Methyl-propyl-carbamic acid 4-(2,6-dichloro-phenyl)-[1,2,5]thiadiazol-3-yl ester]",5.8 µM,0.8 µM
CC(=O)c1ccc(C)cc1N[C@H](C(N)=O)c1c(Cl)cccc1Cl,16 µM,–
"CCCCN(C)C(=O)Oc1nsnc1-c1c(Cl)cccc1Cl [Butyl-methyl-carbamic acid 4-(2,6-dichloro-phenyl)-[1,2,5]thiadiazol-3-yl ester]",12 µM,–
"CCN(C)C(=O)Oc1nsnc1-c1c(Cl)cccc1Cl [Ethyl-methyl-carbamic acid 4-(2,6-dichloro-phenyl)-[1,2,5]thiadiazol-3-yl ester]",3.4 µM,0.3 µM
